The values below come from ChEMBL document CHEMBL4014325.

Calls of active or inactive are those of the source. No cut-off for these calls is given here.

Series [1] is described as follows: Cytotoxicity against human HT-29 cells assessed as cell survival at 5 uM after 8 hrs by alamar blue assay relative to control. Type of series: cell-based. Particulars: read-out: Survival. The procedure, abridged:
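Cells cultured overnight, then exposed to compound at 5 μM for 8 h. Viability read by Alamar Blue per kit instructions. Table reports n=3.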
A general note: Resazurin is reduced to fluorescent resorufin, in cell work by metabolically active cells.

Series [2] concerns the target Cystic fibrosis transmembrane conductance regulator (Homo sapiens) (UniProt P13569). The experiment in a line: Inhibition of human wild type CFTR expressed in FRT cells co-expressing halide sensitive YFP-H148Q assessed as reduction in forskolin induced cAMP activated chloride conductance by measuring decrease in iodide influx after 15 mins by fluorescence assay. Format: cell-based. The procedure, abridged: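 FRT cells co-expressing YFP and wild-type CFTR, washed with PBS. Incubated 15 min with compound in PBS containing 20 μM forskolin. Plate reader baseline 2 s, then 12 s after rapid addition of I⁻-containing solution; initial I⁻ influx rate computed.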

A short description of series [3]: Metabolic stability in rat liver microsomes assessed as compound remaining in presence of NADPH at 10 uM after 180 mins by LC/MS analysis. Type of series: ADME, microsome. The following applies: read-out: Stability. The procedure, abridged: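 10 μM compound shaken at 37 °C with rat liver microsomes (1 mg protein/mL) in 100 mM potassium phosphate buffer with 1 mM NADPH, sampled at 2–180 min. Quenched on ice with ice-cold ethyl acetate, centrifuged, supernatant dried and redissolved. Parent compound quantified by C₁₈ reverse-phase LC/MS (5–95% acetonitrile gradient); mean ± SEM, n=3.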

Series [4] can be described thus: Kinetic aqueous solubility of compound in PBS by titration method. Format: physicochemical. The following applies: buffer. The procedure, abridged:
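Increasing quantities of a 30 mM DMSO stock added to 2 mL aliquots of PBS. Kinetic solubility taken from the titration point.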

The target of series [5] is T1, Anoctamin-1 (Mus musculus) (UniProt Q8BHY3).
T1 sequence (whole entry): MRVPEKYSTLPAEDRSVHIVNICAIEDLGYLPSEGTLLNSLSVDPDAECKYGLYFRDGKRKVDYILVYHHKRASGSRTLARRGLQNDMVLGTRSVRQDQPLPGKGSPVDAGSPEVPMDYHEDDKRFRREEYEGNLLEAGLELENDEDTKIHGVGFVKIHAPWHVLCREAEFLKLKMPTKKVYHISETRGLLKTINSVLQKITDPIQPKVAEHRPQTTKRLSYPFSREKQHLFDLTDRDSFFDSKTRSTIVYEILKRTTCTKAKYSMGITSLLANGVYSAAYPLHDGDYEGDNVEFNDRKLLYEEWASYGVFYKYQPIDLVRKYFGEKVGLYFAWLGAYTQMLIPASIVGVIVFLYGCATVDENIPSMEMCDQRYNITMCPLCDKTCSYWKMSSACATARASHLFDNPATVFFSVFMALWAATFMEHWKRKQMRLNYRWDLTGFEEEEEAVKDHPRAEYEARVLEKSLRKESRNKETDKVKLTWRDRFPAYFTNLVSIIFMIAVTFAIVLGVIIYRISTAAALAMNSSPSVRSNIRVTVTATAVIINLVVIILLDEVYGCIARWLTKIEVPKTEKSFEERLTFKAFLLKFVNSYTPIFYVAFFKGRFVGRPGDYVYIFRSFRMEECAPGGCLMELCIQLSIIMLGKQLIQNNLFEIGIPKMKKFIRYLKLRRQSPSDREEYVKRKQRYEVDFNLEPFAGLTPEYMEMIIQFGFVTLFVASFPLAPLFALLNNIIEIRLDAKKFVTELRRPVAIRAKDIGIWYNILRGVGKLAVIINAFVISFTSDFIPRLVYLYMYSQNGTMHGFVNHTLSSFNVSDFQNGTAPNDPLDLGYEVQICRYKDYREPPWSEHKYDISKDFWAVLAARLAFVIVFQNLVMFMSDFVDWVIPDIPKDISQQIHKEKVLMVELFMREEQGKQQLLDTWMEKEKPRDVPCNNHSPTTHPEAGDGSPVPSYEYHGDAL
The series is described as follows: Inhibition of TMEM16A in CD1 mouse ileum assessed as reduction in intestinal smooth muscle contraction. The essentials: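 Ileal segments of ~2 cm from adult CD1 mice killed by avertin overdose (200 mg/kg), ends tied, mounted on a force transducer. […] Stabilised 60 min at 0.5 g resting tension with changes every 15 min. Compound added to the bath; spontaneous isometric contractions recorded; three separate experiments.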

Series [6] can be described thus: Stability of compound in aqueous solution at 100 uM after 1 day by ESI-LCMS analysis. Format: physicochemical. Particulars: read-out: Stability. The procedure, abridged:
(§1)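 Duplicate samples of 100 μM compound in H₂O (20% DMSO) with 100 μM 5-chloro-3-phenyl-2,1-benzisoxazole as internal standard. Kept at 25 °C for 3 days and analysed daily by ESI-LCMS for the parent compound and the oxalamic acid degradation product.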

Series [7] can be described thus: Stability of compound in aqueous solution at 100 uM after 2 days by ESI-LCMS analysis. Format: physicochemical. Particulars: read-out: Stability. The procedure, abridged: as §1
Series [8] can be described thus: Stability of compound in DMSO. Type of series: physicochemical.
The target in series [9] is T2, Anoctamin-1 (Homo sapiens) (UniProt Q5XXA6).
T2 sequence (whole entry): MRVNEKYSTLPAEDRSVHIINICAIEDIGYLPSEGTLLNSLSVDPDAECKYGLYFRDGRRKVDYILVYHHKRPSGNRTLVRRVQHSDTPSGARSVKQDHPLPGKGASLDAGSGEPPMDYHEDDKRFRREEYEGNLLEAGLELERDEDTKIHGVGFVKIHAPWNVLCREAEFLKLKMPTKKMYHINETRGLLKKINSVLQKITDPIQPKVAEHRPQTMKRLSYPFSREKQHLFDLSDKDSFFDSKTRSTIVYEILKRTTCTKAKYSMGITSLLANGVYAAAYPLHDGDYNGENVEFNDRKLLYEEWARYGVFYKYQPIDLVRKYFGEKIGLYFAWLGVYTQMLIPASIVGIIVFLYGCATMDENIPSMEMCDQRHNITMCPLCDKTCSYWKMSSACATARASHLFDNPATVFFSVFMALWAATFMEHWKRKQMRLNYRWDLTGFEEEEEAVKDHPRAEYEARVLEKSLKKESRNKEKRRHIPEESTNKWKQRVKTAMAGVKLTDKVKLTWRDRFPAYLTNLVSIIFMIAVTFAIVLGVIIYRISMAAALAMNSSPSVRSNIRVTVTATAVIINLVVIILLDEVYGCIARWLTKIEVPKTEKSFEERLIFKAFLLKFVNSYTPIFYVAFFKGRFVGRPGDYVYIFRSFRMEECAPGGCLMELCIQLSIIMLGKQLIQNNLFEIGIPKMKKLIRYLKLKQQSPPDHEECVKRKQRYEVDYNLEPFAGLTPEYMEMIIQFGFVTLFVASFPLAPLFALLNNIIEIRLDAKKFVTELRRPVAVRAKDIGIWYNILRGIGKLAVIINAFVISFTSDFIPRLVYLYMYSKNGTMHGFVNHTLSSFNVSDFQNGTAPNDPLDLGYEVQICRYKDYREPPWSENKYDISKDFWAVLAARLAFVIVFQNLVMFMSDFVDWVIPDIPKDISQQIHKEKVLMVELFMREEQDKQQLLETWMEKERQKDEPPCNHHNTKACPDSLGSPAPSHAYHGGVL
Particulars: 250 nM.

The target of series [10] is T2, Anoctamin-1 (Homo sapiens). Particulars: 250 nM. The source holds these as a separate data set.
Series [11] addresses T2, Anoctamin-1 (Homo sapiens). The following applies: 1 uM.
For series [12], the target named is T2, Anoctamin-1 (Homo sapiens). Particulars: 1 uM. The source holds these as a separate data set.
Series [13] addresses T2, Anoctamin-1 (Homo sapiens). The following applies: 1 uM. The source holds these as a separate data set.

Chain of Cystic fibrosis transmembrane conductance regulator (Homo sapiens) (P13569 whole entry, looked up): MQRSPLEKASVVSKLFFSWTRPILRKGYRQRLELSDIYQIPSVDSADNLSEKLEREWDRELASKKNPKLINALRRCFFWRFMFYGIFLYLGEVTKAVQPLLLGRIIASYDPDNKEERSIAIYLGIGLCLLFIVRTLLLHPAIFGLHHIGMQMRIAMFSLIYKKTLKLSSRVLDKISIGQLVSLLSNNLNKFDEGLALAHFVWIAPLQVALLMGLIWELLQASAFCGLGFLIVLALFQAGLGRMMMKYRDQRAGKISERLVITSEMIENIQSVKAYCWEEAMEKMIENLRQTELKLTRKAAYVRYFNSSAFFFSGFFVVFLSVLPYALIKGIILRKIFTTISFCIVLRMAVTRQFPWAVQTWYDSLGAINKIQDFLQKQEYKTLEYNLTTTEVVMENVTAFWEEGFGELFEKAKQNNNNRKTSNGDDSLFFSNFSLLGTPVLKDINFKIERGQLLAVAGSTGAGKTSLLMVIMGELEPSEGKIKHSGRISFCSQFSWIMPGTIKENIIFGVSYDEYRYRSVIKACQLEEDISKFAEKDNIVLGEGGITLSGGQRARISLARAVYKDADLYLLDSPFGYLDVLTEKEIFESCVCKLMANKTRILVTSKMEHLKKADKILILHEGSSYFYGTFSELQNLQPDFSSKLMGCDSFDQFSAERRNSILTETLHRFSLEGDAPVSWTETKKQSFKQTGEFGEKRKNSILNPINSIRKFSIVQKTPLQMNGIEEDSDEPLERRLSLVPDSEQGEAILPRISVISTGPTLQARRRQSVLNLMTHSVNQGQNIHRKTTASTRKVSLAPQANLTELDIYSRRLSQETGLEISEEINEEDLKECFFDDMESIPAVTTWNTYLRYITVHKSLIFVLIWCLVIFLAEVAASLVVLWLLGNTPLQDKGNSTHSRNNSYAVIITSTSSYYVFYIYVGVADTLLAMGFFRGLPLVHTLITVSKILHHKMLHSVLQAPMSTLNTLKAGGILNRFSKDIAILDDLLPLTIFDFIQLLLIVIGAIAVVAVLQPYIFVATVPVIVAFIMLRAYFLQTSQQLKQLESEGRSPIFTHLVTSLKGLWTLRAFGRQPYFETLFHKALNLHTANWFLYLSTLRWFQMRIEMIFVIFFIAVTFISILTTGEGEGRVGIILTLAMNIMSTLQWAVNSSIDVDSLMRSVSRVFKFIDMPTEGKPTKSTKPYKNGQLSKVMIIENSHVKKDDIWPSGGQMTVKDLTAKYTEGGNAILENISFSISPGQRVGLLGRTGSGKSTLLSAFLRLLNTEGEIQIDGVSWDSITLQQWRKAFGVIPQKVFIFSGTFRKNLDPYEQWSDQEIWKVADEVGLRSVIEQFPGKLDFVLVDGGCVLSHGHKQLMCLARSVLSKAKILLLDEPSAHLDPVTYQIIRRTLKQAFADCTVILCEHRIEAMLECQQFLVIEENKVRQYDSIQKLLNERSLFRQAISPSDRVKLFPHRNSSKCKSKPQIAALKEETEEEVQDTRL

Take `Cc1ccccc1NC(=O)c1c(NC(=O)C(F)(F)Br)sc2c1CCCCC2`: in series [1], the viability at 8 h, 5 µM came to 97%. Moreover, the inhibition entry in [2] and in series [10] was “inactive” in each case. In addition, the remaining at 3 h, 10 µM in series [3] amounted to 30%. Further, the Kinetic_solubility in [4] was determined as 0.04 mg/mL. The inhibition entry in series [5] is “Dose-dependent effect”. In addition, in series [6], the remaining at 24 h, 100 µM amounted to 72%. Besides, in series [7], the remaining at 48 h, 100 µM amounted to 30%. Moreover, the Stability in series [8] was greater than 6 months. Further, the inhibition entry in series [9], in series [11], in series [12] and in series [13] was “Active” each time.
